From PubChem BioAssay
The list is not random: actives were taken first. Their share in the collection is about 5.1%.
STAT1 activator = STAT1 signaling activation; NIH 3T3 STAT1-luciferase reporter, IFN-gamma, luminescence; 100% = IFN-gamma alone, no compound; activation (% of control), % at 5.5 µM; 200,000 tested, 2.6% active; AID 932;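 active = activation above the screen-wide mean activation plus 3 SD, cut at about 130% in these data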;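 note: raw ratio to IFN-gamma control signal so 100% means no change and 0% no light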
STAT3 activator = activators of IL-6 induced STAT3 signaling. U3A cells, IL-6 STAT3-luciferase reporter, luminescence; 100% = signal with IL-6 EC80 alone. activation (% of control), % at 5.6 µM. 190,000 tested, 0.91% active;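 active = activation above the screen-wide mean of compound activation plus 3 SD, cut at about 130% in these data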;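 note: 0% = background luminescence of wells with medium and substrate only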
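Material: STAT3-luciferase reporter U3A cells; Probe or stimulus: IL-6 (33 ng/mL); Incubation: compound pre-incubation 1 h before IL-6, then 6 h stimulation at 37 °C; Technique: luminescence from STAT3-driven luciferase reporter; Evaluation: % activation versus median of IL-6-stimulated wells; Controls: IL-6-only high control.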
NF-kB expr up = compounds increasing NF-kB expression in human neuronal cells; 190,000 tested, 1.6% active; fold change at 12.5 µM; NF-kB reporter expression; stronger effect = higher value; AID 1239; in the data active = fold change above about 3.3
APP 5'UTR act = activates APP 5'UTR luciferase reporter | SH-SY5Y APP 5'UTR luciferase reporter, luminescence; zero percent = DMSO vehicle wells | activation, % at 2 µM | 190,000 tested, 1% active;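 active = activation above a set limit, based on mean plus 3 SD of controls, cut at about 140% in these data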
STAT1 inh-1 = STAT1 signaling inhibition; NIH 3T3 STAT1-luciferase reporter, IFN-gamma, luminescence; inhibition, % at 5.5 µM; 200,000 tested, 0.35% active;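 active = inhibition above a set limit, the mean inhibition across all tested compounds plus 3 SD, cut at about 34% in these data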;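 note: 0% = IFN-gamma with DMSO and 100% = IFN-gamma with 300 µM nifuroxazide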
STAT3 inh = inhibitors of IL-6 induced STAT3 signaling. U3A cells, IL-6 STAT3-luciferase reporter, luminescence; host cell line lacks STAT1. 190,000 tested, 0.89% active. inhibition, % at 5.5 µM;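 active = inhibition above the mean inhibition across all screened compounds plus 3 SD, cut at about 44% in these data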;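 note: 0% = DMSO only wells and 100% = 100 µM nifuroxazide control wells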
STAT1 inh-2 = confirmation of STAT1 signaling inhibitors. shares compounds with STAT1 inh-1. NIH 3T3 STAT1-luciferase reporter, IFN-gamma, luminescence. inhibition, % at 5.5 µM. 200 tested, 55% active;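 active = triplicate mean inhibition exceeding the hit cutoff computed for the primary STAT1 screen, cut at about 35% in these data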;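 note: 0% = DMSO with IFN-gamma and 100% = 300 µM nifuroxazide with IFN-gamma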
NFkB inh = counter-screen for STAT1 inhibitors: NF-kappaB inhibition; shares compounds with STAT1 inh-1; HEK293T NF-kB luciferase reporter, TNF-alpha induced, luminescence; inhibition, % at 5.7 µM; 200 tested, 30% active;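 active = inhibition above the mean of solvent-only control wells plus 3 SD of those wells, cut at about 15% in these data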;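 note: 0% = DMSO with TNF-alpha and 100% = MG-132 control with TNF-alpha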
STAT3 inh STAT1c = inhibits STAT3, counter-screen to STAT1 inhibitors | shares compounds with STAT1 inh-1 | U3A cells, IL-6 STAT3 luciferase reporter, luminescence; cells lacking STAT1 | inhibition, % at 5.7 µM | 200 tested, 20% active;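 active = inhibition above the mean of solvent-only control wells plus 3 SD, set per campaign, cut at about 25% in these data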;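 note: 0% = IL-6 plus DMSO and 100% = IL-6 plus nifuroxazide control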
STAT1 activ conf = STAT1 activation, confirmation assay. NIH 3T3 STAT1-luciferase reporter, IFN-gamma potentiation, luminescence; 100% = IFN-gamma EC80 alone, no compound. shares compounds with STAT1 activator. activation (% of control), % at 5.7 µM. 1,200 tested, 97% active;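 active = activation above a set limit carried over from the earlier primary STAT1 screen, cut at about 140% in these data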;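 note: simple ratio to median IFN-gamma plus DMSO wells so 0% means no light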
NFkB act STAT1ct = NF-kappaB activation in STAT1 activator counter-screen | shares compounds with STAT1 activator | HEK293T NF-kB luciferase reporter, TNF-alpha stimulated, luminescence; 100% = TNF-alpha with vehicle only | activation (% of control), % at 5.7 µM | 1,200 tested, 43% active;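 active = activation above the mean of solvent-only control wells plus 3 SD, set per campaign, cut at about 130% in these data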;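 note: TNF-alpha given at a submaximal dose yielding about 80% of full reporter signal; values are well signal over median control so 100% means no change and 0% no light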
STAT3 act 2 = activates human STAT3, counter-screen to STAT1 activators; shares compounds with STAT1 activator; U3A cells STAT3-luciferase reporter, IL-6, luminescence; cells lack STAT1; 100 = IL-6 alone, no compound effect; activation (% of control), % at 5.7 µM; 1,200 tested, 46% active; AID 1316;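 active = activation above the solvent-only control well mean plus 3 SD, set per plate batch, cut at about 110% in these data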;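 note: 0% = no luminescence and 100% = median IL-6 plus DMSO wells; higher means more STAT3 reporter activation so hits are non-selective activators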
Active calls of the source: *.

For CCc1ccc(NC(=O)c2noc3c2CCc2ccccc2-3)cc1 the results were STAT1 activator 113, STAT3 activator 106, NF-kB expr up 2, APP 5'UTR act 1, STAT1 inh-1 -14 and STAT3 inh 0.
For CCOc1ncccc1C(=O)N1CCN(c2cc(Cl)ccc2C)CC1 the results were STAT1 activator 102, STAT3 activator 107, NF-kB expr up 2.2, APP 5'UTR act -91, STAT1 inh-1 -5 and STAT3 inh -5.
For Cc1nn(-c2ccccc2)c(C)c1/C=N/Nc1nc2ccccc2[nH]1 the results were STAT1 activator 204*, STAT3 activator 88, NF-kB expr up 2.9, APP 5'UTR act 154*, STAT1 inh-1 -116, STAT3 inh 17, STAT1 activ conf 289*, NFkB act STAT1ct 124 and STAT3 act 2 108.
For Cn1c(=O)[nH]c(Nc2ccccc2)c([N+](=O)[O-])c1=O the results were STAT1 activator 104, STAT3 activator 102, NF-kB expr up 0.98, APP 5'UTR act 8, STAT1 inh-1 -8 and STAT3 inh 2.
CCCCCCC(=O)N(O)C1CC(=O)N(Cc2ccccc2)C1=O (stereo not drawn) was read as STAT1 activator 68, STAT3 activator 83, NF-kB expr up 1.4, APP 5'UTR act 0, STAT1 inh-1 35*, STAT3 inh 22, STAT1 inh-2 30, NFkB inh 11 and STAT3 inh STAT1c 22.
O=C(COc1ccccc1Cl)Nc1ccc(Cl)cn1 was read as STAT1 activator 151*, STAT3 activator 93, NF-kB expr up 6.8*, APP 5'UTR act 198*, STAT1 inh-1 -52, STAT3 inh 12, STAT1 activ conf 198*, NFkB act STAT1ct 120 and STAT3 act 2 108.
For O=C(Nc1ccc(F)cc1)C1CCCCC1 the results were STAT1 activator 94, STAT3 activator 97, NF-kB expr up 1, APP 5'UTR act -11, STAT1 inh-1 6 and STAT3 inh 12.
`Cc1sc2nc3ccc(N4CCCCC4)nn3c(=O)c2c1C` gave STAT1 activator 124, STAT3 activator 87, NF-kB expr up 1.2, APP 5'UTR act 34, STAT1 inh-1 -26 and STAT3 inh 20.
COc1ccc(C(=O)NNC(=O)CSc2nnc(-c3cccnc3)n2C)cc1 was read as STAT1 activator 106, STAT3 activator 104, NF-kB expr up 0.93, APP 5'UTR act 6, STAT1 inh-1 -7 and STAT3 inh -1.
For O=C(CCl)N(c1ccccc1)c1ccccc1 the results were STAT1 activator 66, STAT3 activator 76, NF-kB expr up 0.15, APP 5'UTR act -45, STAT1 inh-1 36*, STAT3 inh 31, STAT1 inh-2 36*, NFkB inh 24* and STAT3 inh STAT1c 24.
Screening Cc1[nH]n(-c2ccccc2)c(=O)c1/C=N/NC(=O)C(C)C returned STAT1 activator 105, STAT3 activator 96, NF-kB expr up 0.76, APP 5'UTR act 2, STAT1 inh-1 -5 and STAT3 inh 6.
`CC(C(=O)N1CCCCCC1)c1ccc([N+](=O)[O-])cc1` (stereo not drawn) gave STAT1 activator 101, STAT3 activator 98, NF-kB expr up 1.1, APP 5'UTR act -14, STAT1 inh-1 -3 and STAT3 inh 8.
`CCOc1ccc(OCc2ccc(C(=O)N/N=C(\C)c3ccccn3)cc2)cc1` gave STAT1 activator 169*, STAT3 activator 115, NF-kB expr up 2.1, APP 5'UTR act -78, STAT1 inh-1 -75, STAT3 inh -16, STAT1 activ conf 146*, NFkB act STAT1ct 188* and STAT3 act 2 91.
For CC(C)COc1ccc(C/C(N)=N/n2cnnc2)cc1 the results were STAT1 activator 67, STAT3 activator 80, NF-kB expr up 0.87, APP 5'UTR act 18, STAT1 inh-1 35*, STAT3 inh 25, STAT1 inh-2 32, NFkB inh 11 and STAT3 inh STAT1c 39*.
For Cn1c(C(=O)Nc2ccc3c(c2)OCCO3)cc2sccc21 the results were STAT1 activator 186*, STAT3 activator 77, NF-kB expr up 9.1*, APP 5'UTR act 152*, STAT1 inh-1 -94, STAT3 inh 31, STAT1 activ conf 272*, NFkB act STAT1ct 132 and STAT3 act 2 103.
COc1cccc(C(=O)Nc2cccc(C(C)=O)c2)c1 was read as STAT1 activator 118, STAT3 activator 104, NF-kB expr up 1.7, APP 5'UTR act 9, STAT1 inh-1 -21 and STAT3 inh -5.
COc1cccc2cc(C(C)=O)oc12 was read as STAT1 activator 102, STAT3 activator 98, NF-kB expr up 1.3, APP 5'UTR act -13, STAT1 inh-1 -1 and STAT3 inh 5.
O=C(O)/C=C/C(=O)Nc1ccc(-c2ccccc2)cc1 was read as STAT1 activator 120, STAT3 activator 107, NF-kB expr up 1.7, APP 5'UTR act 4, STAT1 inh-1 -26 and STAT3 inh -3.
CC1=CN2C(=N)/C(=C/c3ccc(C)o3)C(=O)N=C2S1 was read as STAT1 activator 201*, STAT3 activator 91, NF-kB expr up 4.3*, APP 5'UTR act 161*, STAT1 inh-1 -111, STAT3 inh 6, STAT1 activ conf 249*, NFkB act STAT1ct 141* and STAT3 act 2 104.
`COc1ccc(CCNC(=O)Cn2c(=O)n(-c3ccc(C)c(F)c3)c(=O)c3sccc32)cc1OC` gave STAT1 activator 51, STAT3 activator 105, NF-kB expr up 0.77, APP 5'UTR act -2, STAT1 inh-1 52*, STAT3 inh 4, STAT1 inh-2 45*, NFkB inh 16* and STAT3 inh STAT1c 19.
